Shown are actives, neighbours in structure and some others; about 6.5% of the full set was active somewhere.
Calb biofilm kill: kills Candida albicans biofilms | inhibition, % at 6 µM | C. albicans biofilm + clotrimazole, Alamar Blue | 85,000 compounds, 0.14% hits | AID 834;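 active = inhibition above 20%; inactive = inhibition below 20%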;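 also: preformed 24 hr biofilms exposed to compound for 48 hr; 0% = biofilm without compound and 100% = blank killed by clotrimazole plus chlorhexidine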
Ecoli tolC: blocks growth of E. coli BW25113 tolC mutant; OD615; growth inhibition, % at 10 µM (by protocol); 65,000 compounds, 2.2% hits;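 active = growth inhibition at or above a cutoff equal to the mean over every tested compound plus 3 SD, cut at about 60% in these data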;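 also: growth measured after 20 h incubation at 37 °C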
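System: E. coli ΔtolC::kan strain BW25113; Buffer or medium: LB broth supplemented with 50 µg/mL kanamycin; Compound: 10 µM final, single dose; Incubation: bacterial growth with compound for 20 h at 37 °C; Signal: A615 absorbance measurement; Evaluation: growth inhibition in percent.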
PTK2B oligo ant: blocks oligomerization of human Pyk2 in cells | AID 1347419 | z-score (the deposit names both 25 µM and 10 µM) | 99,000 compounds, 0.83% hits | Q293 cells, Pyk2 FERM NanoBiT luminescence; active compounds read low;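 active = Z-score of -3 or lower, scaled per plate to the spread of control and sample wells; inactive = z-score above -3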;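 also: negative z-score means lost luminescence so less FERM oligomerization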
Ecoli WT expand: E. coli BW25113 growth inhibition, expanded screen; 98,000 compounds, 0.15% hits; OD600 absorbance; growth inhibition, % at 100 µM;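 active = growth inhibition above about 50% at one test dose, limit read from the data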;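 also: growth measured after 20 h incubation at 37 °C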
PostGolgi ctrl: growth of the yeast control strain, post-Golgi counter-screen | efflux-deficient yeast background strain, growth absorbance A615, 16 h | inhibition, % at 10 µM | 98,000 compounds, 5% hits
PostGolgi yeast: growth inhibition of a yeast mutant, post-Golgi transport screen; post-Golgi transport phenotypic cell assay; inhibition, % at 10 µM; 98,000 compounds, 0.9% hits;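 also: yeast cells grown in 1536-well plates; yeast grown about 18 h at 30C before absorbance read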
* = called active by the depositor; / = not tested or not shown. Rule as the data show it, unless noted: active = inhibition above about 30%; inactive = the rest.

SMILES	Calb biofilm kill	Ecoli tolC	PTK2B oligo ant	Ecoli WT expand	PostGolgi ctrl	PostGolgi yeast
Nc1ccc(SC(F)(F)F)cc1C(=O)c1ccccc1	-3	6	-1.4	11	16	-8
O=C(Nc1ccc(F)cc1)N1CCC(c2nc3c(nnn3Cc3cccc(Cl)c3)c(=O)[nH]2)CC1	/	100*	-1.5	-1	13	0
Cc1onc(-c2ccccc2)c1C(=O)Nc1cccc(OC(C)C)c1	/	40	-0.48	-1	33*	1
CCCc1cc(C(=O)Nc2c(C)n(C)n(-c3ccccc3)c2=O)no1	3	/	/	-2	14	0
CN(C)S(=O)(=O)c1ccc(Nc2ccc(-c3ccc4c(c3)OCCO4)nn2)cc1	4	/	-2.1	5	1	-2
CC(=O)c1ccc(NC2=C(N3CCOCC3)C(=O)c3ccccc3C2=O)cc1	/	/	0.63	-17	34*	1
COc1ccc(OC)c(-c2cc(C3CCN(c4cc(Cl)nc(N)n4)CC3)[nH]n2)c1	/	/	-2.1	-2	34*	-4
Cc1cc(C)c(C(N)=O)c(NC(=O)Nc2ccccc2Cl)n1	/	/	1.4	-5	2	0
O=C(c1cccc(F)c1)N1CCN(C(=O)c2cc(-c3ccc(Cl)cc3Cl)on2)CC1	2	64*	-0.24	-14	22	10
Cc1cccc(N2CCN(c3nc4ccc(Cl)cc4n4cnnc34)CC2)c1C	4	15	/	/	/	/
CC[C@@H](C)[C@H](NC(=O)OC(C)(C)C)c1nnc(S(=O)(=O)Cc2cc(C)ccc2C)o1	-2	2	-0.6	13	41*	5
O=C(CSc1ncnc2c1oc1ccccc12)N1CCc2ccccc2C1	9	-7	/	/	/	/
Cc1cc(C)c(-c2noc(C(=O)OC(C)(C)C)c2C(=O)OC(C)(C)C)c(C)c1	/	/	-0.76	10	-2	5
COc1ccc2c(=O)c3c(=O)n(Cc4ccco4)c(-c4ccc(C)cc4)nc3oc2c1	3	48	-2.1	-5	44*	6
CC1=NN(C(N)=S)C(=O)C1N=Nc1ccc(C)cc1C (stereo not drawn)	/	/	/	0	27	6
CCCCOc1ccc(C(=O)N2CC(C)OC(C)C2)cc1 (stereo not drawn)	3	/	0.85	-3	5	1
COc1ccc(NC(=O)c2ccc(CN3CCN(c4ccccc4)CC3)cc2)cc1	2	3	1.3	-4	4	64*
O=C1CN(C(=O)c2ccccn2)c2ccccc2N1	/	2	0.02	-1	-13	-7
CCOC(=O)N1CCC(c2cc(=O)n3[nH]c(C)c(-c4ccc(F)cc4)c3n2)CC1	4	99*	/	6	6	3
CCOc1ccccc1C(=O)NC(CO)C(=O)O (stereo not drawn)	5	/	-0.01	-13	-12	19
O=C(NNC(=O)C1CCCCC1)C(=O)NC1CCCCC1	/	/	1.4	0	1	5
Cn1nc(-c2ccc(N3CCOCC3)c(NC(=O)COc3ccccc3)c2)c2ccccc2c1=O	2	65*	/	/	/	/
Cc1ccc(NC(=O)N2CCC(c3nc4c(nnn4Cc4cccc(Cl)c4)c(=O)[nH]3)CC2)cc1	4	99*	-0.23	-13	-1	-4
O=C(Cc1coc2ccc3ccccc3c12)NCc1ccccc1	4	/	-0.63	-7	26	0
Cc1ccc(SCCNC(=O)c2ccc(C)c([N+](=O)[O-])c2)cc1	/	/	1.1	-2	9	0
SMILES	Calb biofilm kill	Ecoli tolC	PTK2B oligo ant	Ecoli WT expand	PostGolgi ctrl	PostGolgi yeast
CCC(=O)N1CCc2cc(Br)cc(S(=O)(=O)N3CCCCCC3)c21	4	31	-1.1	-1	36*	8
C=CCn1c(=O)/c(=C/c2ccc(O)cc2)s/c1=C(/C#N)c1nnc2n1CCCCC2	8	12	-3.1*	-8	5	-6
COC(=O)c1[nH]c2ccc(F)cc2c1NC(=O)CCN1CCN(C(=O)c2ccco2)CC1	4	-10	/	-8	32*	0
COc1cc(NC(=O)c2cccs2)c(C(=O)OCC(=O)NC(C)c2ccccc2)cc1OC (stereo not drawn)	/	/	-1.1	-9	30*	6
O=C(N1CCN(c2ccccn2)CC1)N1c2ccccc2Sc2ccccc21	11	62*	-1.3	-2	85*	2
Cc1ccccc1[C@@H]1C(C#N)=C(N)S[C@H]1C(=O)c1ccccc1	/	/	-1.9	2	21	5
COc1ccc(C(=O)Nn2cc3c(c2-c2ccccc2)c(=O)n(C)c(=O)n3C)cc1	8	-4	-0.34	-6	-3	-10
Cc1ccc(NC(=O)c2cc3c(s2)CCC3)cc1S(=O)(=O)N1CCOCC1	3	/	-3.2*	6	10	-11
C/C=C/Cn1c(SCc2ccc(Cl)cc2)nc2c1c(=O)[nH]c(=O)n2C	3	15	-2.1	-16	43*	8
Cc1ccc(-c2cc(C(=O)N3CCCc4ccccc43)c3ccccc3n2)cc1	/	/	-0.84	-18	29	1
C/C(O)=c1/ccc2cccc3nc(C)nc1c23	10	73*	-0.71	5	0	-2
COc1ccc(NC(=O)N(Cc2cc3cc(OC)ccc3[nH]c2=O)CC2CCCO2)cc1 (stereo not drawn)	2	-1	-0.36	3	36*	0
Cc1cc(NS(=O)(=O)c2ccccc2)cc(Cl)c1O	4	16	-0.59	10	12	1
c1ccc2c(-c3c[nH]c4ccccc34)c3ccccc3nc2c1	/	/	-2.1	-10	50*	1
Cc1ccc(NC2=C(N3CCOCC3)C(=O)c3ccccc3C2=O)cc1	/	/	-0.77	-3	3	-4
Cc1cccc(NS(=O)(=O)c2ccc(Br)s2)n1	-4	/	-0.55	11	6	0
Cc1cc(NC(=O)CCCS(=O)(=O)c2nc(-c3cccs3)cc(C(F)(F)F)n2)no1	/	4	-0.09	-1	35*	13
Cc1c(CCC(=O)O)c(=O)oc2cc3occ(-c4ccc(F)cc4)c3cc12	-3	100*	1.4	-9	6	-10
CCCN(CCC)c1nc2ccccc2nc1C(C#N)C(=O)OCCOC (stereo not drawn)	5	80*	-0.1	-4	20	-3
COc1cc(CNC2CCCC2)cc(OC)c1OC	2	/	0.97	7	-6	21
CCOc1ccc(-c2[nH]ncc2Oc2ccccc2OC)c(O)c1	2	94*	-3*	6	22	9
N#Cc1nc(COc2ccc(Cl)cc2)oc1N1CCCCCC1	5	66*	-1.8	-1	45*	-2
O=C(CN1CCc2ccccc2C1)c1cccs1	4	0	1.1	5	-5	-1
O=C(NC1CCCCC1)N1CCSC1=Nc1ccccc1	/	3	-0.38	5	50*	5
CCOC(=O)c1ccccc1-c1csc(NS(=O)(=O)c2ccc(Cl)cc2)n1	/	/	-1.4	5	12	6
Nc1c(C(=O)Nc2ccc(F)cc2)sc2nc(-c3ccco3)ccc12	-3	23	0.16	-18	40*	-2

Source: PubChem (several laboratories)
